Data as given in ChEMBL document CHEMBL1128171, “A series of N4-imidoethyl derivatives of 1-(2,3-dihydro-1,4-benzodioxin-5-yl)piperazine as 5-HT1A receptor ligands: synthesis and structure-affinity relationships” (J Med Chem, 1995).

Legend:
[1] = target: T1, 5-hydroxytryptamine receptor 1A (Rattus norvegicus, UniProt P19327); assay: Inhibition of [3H]2-(di-N-propylamino)-8-hydroxytetralin binding to 5-HT1A receptor of rat frontal cortex homogenates; format: tissue-based
T1 sequence (P19327 whole entry): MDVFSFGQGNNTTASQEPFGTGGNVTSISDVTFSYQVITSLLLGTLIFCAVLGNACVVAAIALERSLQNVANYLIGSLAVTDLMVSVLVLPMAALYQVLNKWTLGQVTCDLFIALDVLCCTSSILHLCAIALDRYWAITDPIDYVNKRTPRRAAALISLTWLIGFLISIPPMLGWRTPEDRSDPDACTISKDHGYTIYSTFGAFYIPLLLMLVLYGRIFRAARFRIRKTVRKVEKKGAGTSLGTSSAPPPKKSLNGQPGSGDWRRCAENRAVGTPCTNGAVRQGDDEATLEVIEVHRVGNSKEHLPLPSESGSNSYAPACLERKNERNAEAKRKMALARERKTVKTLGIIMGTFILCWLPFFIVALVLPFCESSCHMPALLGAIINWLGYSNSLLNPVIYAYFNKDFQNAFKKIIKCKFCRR
Outline: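 Rat frontal cortex homogenates incubated with [3H]-8-OH-DPAT at 37 °C, pH 7.7. Four to six drug concentrations, each in triplicate; three to six assays per value. IC50 for displacement of specific binding converted to Ki by Cheng–Prusoff using radioligand concentration and Kd. Reported as pKi.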

[2] = Ionisation constant of the compound; format: ADME
Outline: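 Potentiometric titration at 37 °C (±1 °C) under nitrogen, using a glass pH electrode calibrated at pH 4, 7 and 9. 30 mg substance in 40 mL 0.1 M KCl in carbonate-free water, 0.002-0.005 M. Titrant 0.05 M NaOH added in 0.05 mL steps. pKa calculated from 5-15 curve points (pre-precipitation only) and averaged.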

| Structure (SMILES) | Ki [1] | pKa [2] |
| --- | --- | --- |
| O=C1CCCC(=O)N1CCN1CCN(c2cccc3c2OCCO3)CC1 | 347 nM | 6.4 |
| CC1(C)CC(=O)N(CCN2CCN(c3cccc4c3OCCO4)CC2)C(=O)C1 | 4.68 nM | 6.42 |
| Cc1ccc2c(c1)C(=O)N(CCN1CCN(c3cccc4c3OCCO4)CC1)C2=O | 4.79 nM | 6.1 |
| CC1CC(=O)N(CCN2CCN(c3cccc4c3OCCO4)CC2)C1=O (configuration not stated) | 151 nM | 6.16 |
| O=C1C=CC(=O)N1CCN1CCN(c2cccc3c2OCCO3)CC1 | 977 nM | 5.9 |
| O=C1C2CCCCC2C(=O)N1CCN1CCN(c2cccc3c2OCCO3)CC1 (configuration not stated) | – | 6.07 |
| CC1=CC(=O)N(CCN2CCN(c3cccc4c3OCCO4)CC2)C1=O | 63.1 nM | 6.3 |
| O=C1CCC(=O)N1CCN1CCN(c2cccc3c2OCCO3)CC1 | 110 nM | 6.16 |
| O=C1C2CC=CCC2C(=O)N1CCN1CCN(c2cccc3c2OCCO3)CC1 (configuration not stated) | 10 nM | 6.05 |
| O=C1C2=C(CCCC2)C(=O)N1CCN1CCN(c2cccc3c2OCCO3)CC1 | 6.46 nM | 6.3 |
| O=C1CC2(CCCC2)CC(=O)N1CCN1CCN(c2cccc3c2OCCO3)CC1 | 0.708 nM | 6.51 |
| O=C1c2ccccc2C(=O)N1CCN1CCN(c2cccc3c2OCCO3)CC1 | 32.4 nM | – |
